According to ChEMBL document CHEMBL1152188, “Alpha-S-GalCer: synthesis and evaluation for iNKT cell stimulation” (Bioorg Med Chem Lett, 2008):
Activity calls are given as the source filed them.

How the values were obtained:
iNKT [1] = assay: Induction of cytokine expression in NOD mouse iNKT cells at 200 ng/mL after 48 hrs by intracellular staining for IFN-gamma; type: functional, cell-based
In short: (§1)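 Splenocytes from NOD or C57Bl/6 mice, CFSE-labeled and stimulated in vitro with the glycolipid. Cytokine induction measured by intracellular IFNγ staining at 24 and 48 h.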

iNKT [2] = assay: Induction of cytokine expression in NOD mouse iNKT cells at 100 ng/mL after 48 hrs by intracellular staining for IFN-gamma; type: functional, cell-based; in short: as §1
iNKT [3] = assay: Induction of cell proliferation in NOD mouse iNKT cells at 100 ng/mL after 24 hrs by CFSE dilution; type: functional, cell-based
In short: (§2)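 Splenocytes isolated from NOD or C57Bl/6 mice, labeled with CFSE and stimulated with the glycolipid in vitro. Proliferation read as CFSE dilution at 24 and 48 h.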

iNKT [4] = assay: Induction of cytokine expression in C57BL/6 mouse iNKT cells at 200 ng/mL after 24 hrs by intracellular staining for IFN-gamma; type: functional, cell-based; in short: as §1
Mus musculus [5] = assay: Activation of iNKT cells in C57BL/6 mouse assessed as intracellular cytokine expression at 5 or 10 ug, ip by FACS analysis; type: functional, organism-based
In short: (§3)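 Lipid given intraperitoneally to NOD or C57Bl/6 mice in PBS with […] Tween-20 (200 μg/mL). iNKT cell frequency and intracellular cytokine expression read by flow cytometry (FACS).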

iNKT [6] = assay: Induction of cytokine expression in C57BL/6 mouse iNKT cells at 100 ng/mL after 48 hrs by intracellular staining for IFN-gamma; type: functional, cell-based; in short: as §1
iNKT [7] = assay: Induction of cell proliferation in C57BL/6 mouse iNKT cells at 200 ng/mL after 48 hrs by CFSE dilution; type: functional, cell-based; in short: as §2
iNKT [8] = assay: Induction of cytokine expression in NOD mouse iNKT cells at 100 ng/mL after 24 hrs by intracellular staining for IFN-gamma; type: functional, cell-based; in short: as §1
iNKT [9] = assay: Induction of cytokine expression in C57BL/6 mouse iNKT cells at 200 ng/mL after 48 hrs by intracellular staining for IFN-gamma; type: functional, cell-based; in short: as §1
iNKT [10] = assay: Induction of cell proliferation in C57BL/6 mouse iNKT cells at 100 ng/mL after 48 hrs by CFSE dilution; type: functional, cell-based; in short: as §2
iNKT [11] = assay: Induction of cytokine expression in NOD mouse iNKT cells at 200 ng/mL after 24 hrs by intracellular staining for IFN-gamma; type: functional, cell-based; in short: as §1
iNKT [12] = assay: Induction of cell proliferation in C57BL/6 mouse iNKT cells at 100 ng/mL after 24 hrs by CFSE dilution; type: functional, cell-based; in short: as §2
iNKT [13] = assay: Induction of cell proliferation in NOD mouse iNKT cells at 200 ng/mL after 24 hrs by CFSE dilution; type: functional, cell-based; in short: as §2
Mus musculus [14] = assay: Activation of iNKT cells in NOD mouse assessed as cell frequency at 5 or 10 ug, ip by FACS analysis; type: functional, organism-based; in short: as §3
Mus musculus [15] = assay: Activation of iNKT cells in C57BL/6 mouse assessed as cell frequency at 5 or 10 ug, ip by FACS analysis; type: functional, organism-based; in short: as §3
iNKT [16] = assay: Induction of cell proliferation in NOD mouse iNKT cells at 100 ng/mL after 48 hrs by CFSE dilution; type: functional, cell-based; in short: as §2
iNKT [17] = assay: Induction of cytokine expression in C57BL/6 mouse iNKT cells at 100 ng/mL after 24 hrs by intracellular staining for IFN-gamma; type: functional, cell-based; in short: as §1
iNKT [18] = assay: Induction of cell proliferation in NOD mouse iNKT cells at 200 ng/mL after 48 hrs by CFSE dilution; type: functional, cell-based; in short: as §2
iNKT [19] = assay: Induction of cell proliferation in C57BL/6 mouse iNKT cells at 200 ng/mL after 24 hrs by CFSE dilution; type: functional, cell-based; in short: as §2
Mus musculus [20] = assay: Activation of iNKT cells in NOD mouse assessed as intracellular cytokine expression at 5 or 10 ug, ip by FACS analysis; type: functional, organism-based; in short: as §3

Measured: Activity

CCCCCCCCCCCCCCCCCCCCCCCCCC(=O)N[C@@H](CS[C@H]1O[C@H](CO)[C@H](O)[C@H](O)[C@H]1O)[C@H](O)[C@H](O)CCCCCCCCCCCCCC
inactive: iNKT [1] | iNKT [2] | iNKT [3] | iNKT [4] | Mus musculus [5] | iNKT [6] | iNKT [7] | iNKT [8] | iNKT [9] | iNKT [10] | iNKT [11] | iNKT [12] | iNKT [13] | Mus musculus [14] | Mus musculus [15] | iNKT [16] | iNKT [17] | iNKT [18] | iNKT [19] | Mus musculus [20]
